Test results as given in ChEMBL document CHEMBL1133682, “New arylpiperazine derivatives as antagonists of the human cloned 5-HT(4) receptor isoforms” (J Med Chem, 2000).

How the values were obtained:
[1] = biological target: T1, 5-hydroxytryptamine receptor 4 (Homo sapiens, UniProt Q13639); assay: Binding affinity was determined against cloned 5-hydroxytryptamine 4E receptor isoform expressed in C6 glial cells incubated with 0.2 nM [3H]GR-113808; type: cell-based
[2] = biological target: T1, 5-hydroxytryptamine receptor 4; assay: Binding affinity was determined against cloned 5-hydroxytryptamine 4A receptor isoform expressed in COS-7 cells; type: cell-based
[3] = biological target: T1, 5-hydroxytryptamine receptor 4; assay: Binding affinity was determined against cloned 5-hydroxytryptamine 4C receptor isoform expressed in COS-7 cells; type: cell-based
[4] = biological target: T1, 5-hydroxytryptamine receptor 4; assay: ,Antagonism of stimulation of 5-hydroxytryptamine receptor on the L-type calcium current (I Ca) in isolated human atrial myocytes; type: functional, cell-based, Cardiac atrium
[5] = biological target: T1, 5-hydroxytryptamine receptor 4; assay: Binding affinity was determined against cloned 5-hydroxytryptamine 4B receptor isoform expressed in COS-7 cells; type: cell-based
[6] = biological target: T1, 5-hydroxytryptamine receptor 4; assay: Concentration required to produce half-maximal response against 5-hydroxytryptamine receptor on the L-type calcium current (I Ca) in isolated human atrial myocytes; type: cell-based, Cardiac atrium
Procedure, shortened: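 Whole-cell patch clamp on enzymatically dissociated human atrial myocytes, room temperature (19–25 °C); Cs-based internal, pCa 8.5; I_Ca at 0 mV every 8 s, peak minus current at end of 400-ms pulse.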

[7] = biological target: T1, 5-hydroxytryptamine receptor 4; assay: Binding affinity was determined against cloned 5-hydroxytryptamine 4D receptor isoform expressed in COS-7 cells; type: cell-based

T1 sequence (Q13639 whole entry, canonical isoform): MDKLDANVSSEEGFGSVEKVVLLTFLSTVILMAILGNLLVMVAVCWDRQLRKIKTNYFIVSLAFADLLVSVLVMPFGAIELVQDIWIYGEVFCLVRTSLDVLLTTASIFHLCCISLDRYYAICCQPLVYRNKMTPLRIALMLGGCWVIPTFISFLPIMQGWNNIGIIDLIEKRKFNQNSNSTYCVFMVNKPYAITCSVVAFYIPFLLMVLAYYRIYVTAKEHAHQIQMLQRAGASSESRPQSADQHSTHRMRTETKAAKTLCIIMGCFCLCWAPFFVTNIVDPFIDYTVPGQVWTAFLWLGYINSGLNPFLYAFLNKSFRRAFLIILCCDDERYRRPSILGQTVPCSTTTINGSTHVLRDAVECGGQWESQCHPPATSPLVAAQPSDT

| Compound | Ki [1] [µM] | other results |
| --- | --- | --- |
| COc1cc(N)c(Cl)cc1C(=O)OCCN1CCN(c2ccccc2Cl)CC1 | 0.296 | – |
| COc1cc(N)c(Cl)cc1C(=O)OCCN1CCNCC1 | > 1 | – |
| Cn1cc(C(=O)OCC2CCN(CCNS(C)(=O)=O)CC2)c2ccccc21 | 0.0001 | – |
| CCOC(=O)N1CCN(CCOC(=O)c2cc(Cl)c(N)cc2OC)CC1 | 0.023 | – |
| COc1cc(N)c(Cl)cc1C(=O)OCCN1CCN(c2ccccc2OC)CC1 | 0.064 | – |
| COc1cc(N)c(Cl)cc1C(=O)OCCN1CCN(c2cccc3ccccc23)CC1 | > 1 | – |
| COc1cc(N)c(Cl)cc1C(=O)OCCN1CCN(C)CC1 | > 1 | – |
| COc1cc(N)c(Cl)cc1C(=O)OCCN1CCN(c2cccc(Cl)c2)CC1 | 0.162 | – |
| COc1cc(N)c(Cl)cc1C(=O)OCCN1CCN(c2ccc(F)cc2)CC1 | 0.0231 | – |
| COc1cc(N)c(Cl)cc1C(=O)OCCN1CCN(Cc2ccccc2)CC1 | 0.24 | – |
| COc1cc(N)c(Cl)cc1C(=O)OCCN1CCN(c2ccc(Cl)cc2)CC1 | 0.715 | – |
| COc1ccc(N2CCN(CCOC(=O)c3cc(Cl)c(N)cc3OC)CC2)cc1 | 0.0177 | – |
| COc1cc(N)c(Cl)cc1C(=O)OCCN1CCN(c2cccc(C(F)(F)F)c2)CC1 | 0.199 | – |
| COc1cc(N)c(Cl)cc1C(=O)OCCN1CCN(C(=O)OC(C)(C)C)CC1 | > 1 | – |

More lines, in order of falling Ki [1], values ahead:

| Ki [1] [µM] | Compound | other results |
| --- | --- | --- |
| 0.0168 | COc1cc(N)c(Cl)cc1C(=O)OCCN1CCN(c2ccccc2F)CC1 | – |
| 0.0143 | COc1cc(N)c(Cl)cc1C(=O)OCCN1CCN(c2ccccc2)CC1 | Ki [2]: 0.023 µM; Ki [3]: 0.0125 µM; Ki [5]: 0.055 µM; Ki [7]: 0.032 µM |
| 0.0115 | COc1cc(N)c(Cl)cc1C(=O)OCCCN1CCN(c2ccccc2)CC1 | – |
| 0.0098 | COc1cc(N)c(Cl)cc1C(=O)OCCN1CCN(c2cnc(Cl)nc2)CC1 | – |
| 0.0092 | COc1cc(N)c(Cl)cc1C(=O)OCCN1CCN(c2ccncn2)CC1 | – |
| 0.0035 | COc1cc(N)c(Cl)cc1C(=O)OCCN1CCN(c2ccncc2)CC1 | – |
| 0.003 | COc1cccc(N2CCN(CCOC(=O)c3cc(Cl)c(N)cc3OC)CC2)c1 | – |
| 0.002 | COc1cc(N)c(Cl)cc1C(=O)OCCN1CCN(c2ccc(Cl)nn2)CC1 | – |
| 0.0015 | COc1cc(N)c(Cl)cc1C(=O)OCCN1CCN(c2ccccn2)CC1 | – |
| 0.0014 | COc1cc(N)c(Cl)cc1C(=O)OCCN1CCN(c2cccnn2)CC1 | – |
| 0.0014 | COc1cc(N)c(Cl)cc1C(=O)OCCN1CCN(c2cnccn2)CC1 | – |
| 0.001 | COc1cc(N)c(Cl)cc1C(=O)OCCN1CCN(c2ncccn2)CC1 | Ki [2]: 0.0035 µM; Ki [3]: 0.00247 µM; Kd [4]: 0.0007 µM; Ki [5]: 0.0081 µM; EC50 [6]: 0.0045 µM; Ki [7]: 0.00703 µM |
